Reference: ChEMBL document CHEMBL4321862, “Application of Bivalent Bioisostere Concept on Design and Discovery of Potent Opioid Receptor Modulators” (J Med Chem, 2019)
Calls of active or inactive are those of the source.

Columns and labels:
[1] = target: Kappa-type opioid receptor (Mus musculus, UniProt P33534); test: Displacement of [3H]-[…] from mouse kappa opioid receptor expressed in CHO cells incubated for […] by competitive radioligand binding assay; type: cell-based
[2] = target: Delta-type opioid receptor (Homo sapiens, UniProt P41143); test: Displacement of [3H]-[…] from human delta opioid receptor expressed in CHO cells incubated for […] by competitive radioligand binding assay; type: cell-based
[3] = tested on: Mus musculus; test: Antinociceptive activity in Swiss Webster mouse assessed as increase in latency to tail withdrawal at 10 mg/kg, sc observed for 20 mins by warm water tail withdrawal assay; type: functional, organism-based
How it was run: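 Male Swiss Webster mice, 25–30 g, n = 5 per group, baseline tail latency 2–4 s accepted. Compound given s.c. in saline or water. Tail immersed in 56 ± 0.1 °C water 20 min post-dose, 10 s cutoff. %MPE = [(test − control)/(10 − control)] × 100. Saline and morphine as controls.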

[4] = target: Mu-type opioid receptor (Mus musculus) (UniProt P42866); test: Agonist activity at recombinant mouse mu opioid receptor expressed in CHO cell membrane assessed as [35]-GTPgammaS binding incubated for […] by scintillation counting method relative to DAMGO
[5] = Selectivity index, ratio of Ki for mouse kappa opioid receptor expressed in CHO cells to Ki for mouse mu opioid receptor expressed in CHO cells
[6] = target: T1, Mu-type opioid receptor (Mus musculus, UniProt P42866); test: Agonist activity at recombinant mouse mu opioid receptor expressed in CHO cell membrane assessed as [35]-GTPgammaS binding incubated for […] by scintillation counting method
[7] = target: T1, Mu-type opioid receptor; test: Displacement of [3H]-Naloxone from mouse mu opioid receptor expressed in CHO cells incubated for […] by competitive radioligand binding assay; type: cell-based
[8] = Selectivity index, ratio of Ki for human delta opioid receptor expressed in CHO cells to Ki for mouse mu opioid receptor expressed in CHO cells
[9] = tested on: Mus musculus; test: Inhibition of morphine-induced antinociceptive activity in Swiss Webster mouse assessed as decrease in latency to tail withdrawal at 10 mg/kg, sc administered 5 mins before morphine stimulation observed for 20 mins by warm water tail withdrawal assay; type: functional, organism-based
How it was run: (§1)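 Male Swiss Webster mice, n ≥ 5, baseline latency 2–4 s. Test compound given s.c. 5 min before morphine 10 mg/kg. Tail immersion at 56 ± 0.1 °C 20 min after morphine, 10 s cutoff, %MPE per mouse.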

[10] = tested on: Mus musculus; test: Inhibition of morphine-induced antinociceptive activity in subcutaneously dosed Swiss Webster mouse assessed as decrease in latency to tail withdrawal administered 5 mins before morphine stimulation observed for 20 mins by warm water tail withdrawal assay; type: functional; how it was run: as §1
[11] = tested on: Mus musculus; test: Inhibition of opioid-withdrawal symptom in morphine-pelleted Swiss Webster mouse assessed as reduction in wet dog shakes at 1 mg/kg, sc observed after 20 mins; type: functional, organism-based
How it was run: (§2)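 Male Swiss Webster mice, n = 5, implanted with 75 mg morphine pellet at base of neck. After 72 h, 30 min habituation in observation chamber, then test compound s.c. Wet-dog shakes, escape jumps and paw tremors counted over 20 min.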

[12] = tested on: Mus musculus; test: Inhibition of opioid-withdrawal symptom in morphine-pelleted Swiss Webster mouse assessed as reduction in paw tremors at 1 mg/kg, sc observed after 20 mins; type: functional, organism-based; how it was run: as §2
[13] = tested on: Mus musculus; test: Inhibition of opioid-withdrawal symptom in morphine-pelleted Swiss Webster mouse assessed as reduction in escape jumps at 1 mg/kg, sc observed after 20 mins; type: functional, organism-based; how it was run: as §2

| Compound | Ki [1] [nM] | Ki [2] [nM] | Activity [3] | Emax [4] [%] | Ratio Ki [5] | EC50 [6] [nM] | Ki [7] [nM] | Ratio Ki [8] | inhibition [9] | AD50 [10] [mg/kg] | inhibition [11] | inhibition [12] | inhibition [13] |
| --- | --- | --- | --- | --- | --- | --- | --- | --- | --- | --- | --- | --- | --- |
| Cl.O=C(N[C@@H]1CC[C@@]2(O)[C@H]3Cc4ccc(O)c5c4[C@@]2(CCN3CC2CC2)[C@H]1O5)c1ccc2ccsc2c1 | 0.2 | 2.04 | Active | 58.7 | 1.3 | 0.21 | 0.15 | 13.6 |  |  |  |  |  |
| Cl.O=C(N[C@@H]1CC[C@@]2(O)[C@H]3Cc4ccc(O)c5c4[C@@]2(CCN3CC2CC2)[C@H]1O5)c1cccc2ccsc12 | 1.62 | 38.9 |  |  | 8.5 | 2.97 | 0.19 | 204.9 |  |  |  |  |  |
| Cl.O=C(N[C@@H]1CC[C@@]2(O)[C@H]3Cc4ccc(O)c5c4[C@@]2(CCN3CC2CC2)[C@H]1O5)c1cc2ccccc2s1 | 0.2 | 1.39 | Active | 59 | 1.4 | 0.24 | 0.14 | 9.9 |  |  |  |  |  |
| Cl.O=C(N[C@H]1CC[C@@]2(O)[C@H]3Cc4ccc(O)c5c4[C@@]2(CCN3CC2CC2)[C@H]1O5)c1cc2ccccc2o1 | 1.67 | 35.9 |  | 34 | 3.8 | 5.52 | 0.44 | 81.6 | Active | 3.21 |  |  |  |
| Cl.O=C(N[C@H]1CC[C@@]2(O)[C@H]3Cc4ccc(O)c5c4[C@@]2(CCN3CC2CC2)[C@H]1O5)c1csc2ccccc12 | 2.39 | 9.07 |  | 14.3 | 11.9 | 1.85 | 0.2 | 45.4 |  |  |  |  |  |
| C=CCN1CC[C@]23c4c5ccc(O)c4O[C@H]2C(=O)CC[C@@]3(O)[C@H]1C5 |  |  |  |  |  |  |  |  |  |  | Active | Active | Active |
| Cl.O=C(N[C@@H]1CC[C@@]2(O)[C@H]3Cc4ccc(O)c5c4[C@@]2(CCN3CC2CC2)[C@H]1O5)c1cccc2occc12 | 0.8 | 70.5 |  | 23.6 | 4.7 | 0.59 | 0.17 | 415 | Active | 2.79 |  |  |  |
| O=C(N[C@H]1CC[C@@]2(O)[C@H]3Cc4ccc(O)c5c4[C@@]2(CCN3CC2CC2)[C@H]1O5)c1cccc2ccoc12 | 5.12 |  |  | 12.9 |  |  |  |  |  |  |  |  |  |
| Cl.O=C(N[C@@H]1CC[C@@]2(O)[C@H]3Cc4ccc(O)c5c4[C@@]2(CCN3CC2CC2)[C@H]1O5)c1ccc2occc2c1 | 0.21 | 5.31 | Active | 52.2 | 1.4 | 0.41 | 0.15 | 35.4 |  |  |  |  |  |
| Cl.O=C(N[C@H]1CC[C@@]2(O)[C@H]3Cc4ccc(O)c5c4[C@@]2(CCN3CC2CC2)[C@H]1O5)c1cc2ccccc2s1 | 1.21 | 14.3 |  | 22.9 | 4.5 | 4.02 | 0.27 | 53 |  |  |  |  |  |
| Cl.O=C(N[C@H]1CC[C@@]2(O)[C@H]3Cc4ccc(O)c5c4[C@@]2(CCN3CC2CC2)[C@H]1O5)c1coc2ccccc12 | 3.37 | 16.8 |  | 18.7 | 12.5 | 1.57 | 0.27 | 62.3 | Active | 2.51 |  |  |  |
